Measurements: ChEMBL document CHEMBL4002637, “Synthesis, characterization, in vitro SAR and in vivo evaluation of N,N'bisnaphthylmethyl 2-alkyl substituted imidazolium salts against NSCLC” (Bioorg Med Chem Lett, 2017)
Active and inactive are the calls of the source. The calls are words filed in the database; no cut-off is given here.

Assays:
A549 [1] = test: Antiproliferative activity against human A549 cells using 10% 2-HPbetaCD compound formulation after 72 hrs by MTT assay; format: functional, cell-based; settings: A549, 72 h
Summary of the method: (§1)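 MTT anti-proliferation on NSCLC lines. Compounds dissolved in DMSO, diluted with water to 1% DMSO, then into growth medium (max 0.032% DMSO on cells); or dissolved in 10% (w/v) 2-HPβCD in water, then diluted (max 0.008% w/w 2-HPβCD in wells; vehicle controls at 0.008%). IC50 = concentration giving 50% loss of viability versus control cells. Cisplatin dissolved in water with stirring.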

[2] = Solubility of the compound in 1% DMSO/water solution; format: physicochemical; settings: buffer
HCC827 = test: Antiproliferative activity against human HCC827 cells using 10% 2-HPbetaCD compound formulation after 72 hrs by MTT assay; format: functional, cell-based; settings: HCC827, 72 h; summary of the method: as §1
NCI-H460 [3] = test: Induction of apoptosis in human NCI-H460 cells assessed as blebbing at 40 uM up to 6 hrs using 1% DMSO/water compound formulation by Annexin V-FITC/propidium iodide staining based fluorescence microscopic method; format: functional, cell-based
A549 [4] = test: Growth inhibition of human A549 cells assessed as cell growth at 10 uM after 24 hrs by SRB assay relative to control; format: functional; settings: A549, 24 h, read-out: Activity
Summary of the method: (§2)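 NCI DTP one-dose screen: cells plated at density set by doubling rate, incubated overnight, then exposed to compound at 10 μM for 24 hours. Growth percentage from protein density at end versus start of experiment, relative to initial cell number.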

NCI-H460 [5] = test: Growth inhibition of human NCI-H460 cells assessed as cell growth at 10 uM after 24 hrs by SRB assay relative to control; format: functional; settings: NCI-H460, 24 h, read-out: Activity; summary of the method: as §2
[6] = Aqueous solubility of the compound in water; format: physicochemical; settings: buffer
A549 [7] = test: Growth inhibition of human A549 cells after 24 hrs by SRB assay; format: functional; settings: A549, 24 h
NCI-H1975 [8] = test: Potency index, ratio of compound cisplatin IC50 to compound IC50 for human NCI-H1975 cells using 10% 2-HPbetaCD compound formulation; format: functional
NCI-H1975 [9] = test: Antiproliferative activity against human NCI-H1975 cells using 1% DMSO/water compound formulation after 72 hrs by MTT assay; format: functional, cell-based; settings: NCI-H1975, 72 h; summary of the method: as §1
NCI-H322M [10] = test: Growth inhibition of human NCI-H322M cells after 24 hrs by SRB assay; format: functional
NCI-H460 [11] = test: Induction of apoptosis in human NCI-H460 cells assessed as morphological changes at 40 uM up to 3 hrs by Annexin V-FITC/propidium iodide staining based fluorescence microscopic method; format: functional, cell-based
HOP-92 [12] = test: Growth inhibition of human HOP92 cells assessed as cell growth at 10 uM after 24 hrs by SRB assay relative to control; format: functional; settings: HOP-92, 24 h, read-out: Activity; summary of the method: as §2
NCI-H1975 [13] = test: Potency index, ratio of compound cisplatin IC50 to compound IC50 for human NCI-H1975 cells using 1% DMSO/water compound formulation; format: functional
NCI-H460 [14] = test: Induction of apoptosis in human NCI-H460 cells at 40 uM up to 1 hr using 1% DMSO/water compound formulation by Annexin V-FITC/propidium iodide staining based fluorescence microscopic method; format: functional, cell-based
EKVX [15] = test: Growth inhibition of human EKVX cells assessed as cell growth at 10 uM after 24 hrs by SRB assay relative to control; format: functional; settings: read-out: Activity; summary of the method: as §2
Bos taurus [16] = species on record: Bos taurus; test: Binding affinity to calf thymus DNA assessed as increase in viscosity at 10 to 70 uM using 1% DMSO/water compound formulation by Ostwald viscometric method
NCI-H460 [17] = test: Disruption of mitochondrial membrane potential in human NCI-H460 cells at 20 uM up to 30 mins using […] by JC1/DAPI staining based confocal microscopic method; format: functional, cell-based
NCI-H23 = test: Growth inhibition of human NCI-H23 cells after 24 hrs by SRB assay; format: functional; settings: NCI-H23, 24 h
NCI-H460 [18] = test: Growth inhibition of human NCI-H460 cells after 24 hrs by SRB assay; format: functional; settings: NCI-H460, 24 h
NCI-H460 [19] = test: Disruption of mitochondrial membrane potential in human NCI-H460 cells at 40 uM up to 1 hr […] by JC1/DAPI staining based confocal microscopic method; format: functional, cell-based
HOP-92 [20] = test: Growth inhibition of human HOP92 cells after 24 hrs by SRB assay; format: functional; settings: HOP-92, 24 h
NCI-H460 [21] = test: Induction of apoptosis in human NCI-H460 cells assessed as blebbing at 40 uM after 14 hrs using 10% 2HPbetaCD/water compound formulation by Annexin V-FITC/propidium iodide staining based fluorescence microscopic method; format: functional, cell-based
Summary of the method: (§3)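 Annexin V-FITC/propidium iodide staining of H460 cells in 6-well plates. Compound given in 10% (w/v) 2-HPβCD aqueous solution. Imaged at 12, 14, 17 and 20 h with 20× objective as merged transmitted, green and red channels. Controls: 2-HPβCD and cisplatin, 20 h.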

A549 [22] = test: Antiproliferative activity against human A549 cells using 1% DMSO/water compound formulation after 72 hrs by MTT assay; format: functional, cell-based; settings: A549, 72 h; summary of the method: as §1
NCI-H460 [23] = test: Induction of apoptosis in human NCI-H460 cells at 40 uM up to 12 hrs using 10% 2HPbetaCD/water compound formulation by Annexin V-FITC/propidium iodide staining based fluorescence microscopic method; format: functional, cell-based; summary of the method: as §3
HOP-62 [24] = test: Growth inhibition of human HOP62 cells after 24 hrs by SRB assay; format: functional; settings: HOP-62, 24 h
NCI-H226 [25] = test: Growth inhibition of human NCI-H226 cells assessed as cell growth at 10 uM after 24 hrs by SRB assay relative to control; format: functional; settings: NCI-H226, 24 h, read-out: Activity; summary of the method: as §2
Bos taurus [26] = species on record: Bos taurus; test: Inhibition of ethidium bromide binding to calf thymus DNA assessed as at 13.3 uM using 10% 2HPbetaCD/water compound formulation by spectrofluorometric method
EKVX [27] = test: Growth inhibition of human EKVX cells after 24 hrs by SRB assay; format: functional
HOP-62 [28] = test: Growth inhibition of human HOP62 cells assessed as cell growth at 10 uM after 24 hrs by SRB assay relative to control; format: functional; settings: HOP-62, 24 h, read-out: Activity; summary of the method: as §2
NCI-H322M [29] = test: Growth inhibition of human NCI-H322M cells assessed as cell growth at 10 uM after 24 hrs by SRB assay relative to control; format: functional; settings: read-out: Activity; summary of the method: as §2
NCI-H226 [30] = test: Growth inhibition of human NCI-H226 cells after 24 hrs by SRB assay; format: functional; settings: NCI-H226, 24 h
NCI-H1975 [31] = test: Antiproliferative activity against human NCI-H1975 cells using 10% 2-HPbetaCD compound formulation after 72 hrs by MTT assay; format: functional, cell-based; settings: NCI-H1975, 72 h; summary of the method: as §1
[32] = read-out: LC50 (the source's name)

Compound: CCc1n(Cc2ccc3ccccc3c2)cc[n+]1Cc1ccc2ccccc2c1.[Br-]
- IC50 (A549 [1]): 2.34 µM
- solubility [2]: Soluble
- IC50 (HCC827): 0.97 µM
- Activity (NCI-H460 [3]): Active
- growth at 10 µM (A549 [4]): 28.5%
- growth at 10 µM (NCI-H460 [5]): 5.54%
- solubility [6]: < 500 µg/mL
- GI50 (A549 [7]): 2.59 µM
- TGI (A549 [7]): 13.9 µM
- CC50 (A549 [7]; [32]): 57.9 µM
- Ratio IC50 (NCI-H1975 [8]): 17
- IC50 (NCI-H1975 [9]): 0.66 µM
- GI50 (NCI-H322M [10]): 2.12 µM
- LC50 (lethal concentration 50%) (NCI-H322M [10]): 6.71 µM
- TGI (NCI-H322M [10]): 6.71 µM
- Activity (NCI-H460 [11]): inactive
- growth at 10 µM (HOP-92 [12]): -31.4%
- Ratio IC50 (NCI-H1975 [13]): 15
- Activity (NCI-H460 [14]): Active
- growth at 10 µM (EKVX [15]): 11.9%
- Activity (Bos taurus [16]): inactive
- Activity (NCI-H460 [17]): Active
- GI50 (NCI-H23): 0.396 µM
- TGI (NCI-H23): 2.02 µM
- CC50 (NCI-H23; [32]): 2.02 µM
- GI50 (NCI-H460 [18]): 0.724 µM
- TGI (NCI-H460 [18]): 2.15 µM
- CC50 (NCI-H460 [18]; [32]): 2.15 µM
- Activity (NCI-H460 [19]): Active
- GI50 (HOP-92 [20]): 0.338 µM
- TGI (HOP-92 [20]): 1.77 µM
- CC50 (HOP-92 [20]; [32]): 1.77 µM
- Activity (NCI-H460 [21]): Active
- IC50 (A549 [22]): 2.63 µM
- Activity (NCI-H460 [23]): inactive
- GI50 (HOP-62 [24]): 1.42 µM
- LC50 (HOP-62 [24]): 9.36 µM
- TGI (HOP-62 [24]): 3.65 µM
- growth at 10 µM (NCI-H226 [25]): 6.75%
- inhibition (Bos taurus [26]): inactive
- GI50 (EKVX [27]): 0.766 µM
- LC50 (EKVX [27]): 35.8 µM
- TGI (EKVX [27]): 5.55 µM
- growth at 10 µM (HOP-62 [28]): 11.9%
- growth at 10 µM (NCI-H322M [29]): 44.3%
- GI50 (NCI-H226 [30]): 1.08 µM
- LC50 (NCI-H226 [30]): 3.82 µM
- TGI (NCI-H226 [30]): 3.82 µM
- IC50 (NCI-H1975 [31]): 0.56 µM
